Measurements published in publication PMC5554913 (ACS Medicinal Chemistry Letters, 2017).

Key:
[1] = test system: human lymphoblasts (CRL-8155); assay: Mammalian cell growth inhibition; assay type: cell-based; details: CRL-8155 cell line
Hep G2 cell line = assay: Cytotoxicity on Hep G2 cell line; assay type: cell-based
[2] = test system: T. brucei brucei strain BF427; assay: T. brucei growth inhibition; assay type: cell-based; details: for improvement in potency compared to compound 1: T. brucei EC50 vs compound 1
CYP3A4 = CYP3A4 (Homo sapiens, UniProt P08684); assay: CYP3A4 inhibition; assay type: in vitro ADME
[3] = test system: T. brucei rhodesiense STIB900; assay: Mouse efficacy model of acute T. brucei infection; assay type: in vivo; details: five mice, T. brucei rhodesiense STIB900, 50 mg/kg oral gavage b.i.d. days 2-5
Procedure, shortened: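 Mice were infected with T. brucei rhodesiense STIB900 on day 0 and placed in groups of five. Test compound was given at 50 mg/kg by oral gavage twice daily on days 2–5, with a vehicle-treated group. Cure meant no detectable parasitemia […] through 60 days postinfection.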

[4] = Metabolic stability in pooled mouse liver microsomes; assay type: in vitro ADME; details: microsome T1/2, mouse microsomes
Procedure, shortened: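 Half-life of test compound measured in mouse liver microsomes. Testosterone and dextromethorphan HBr were run alongside as controls and had to fall within acceptable ranges.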

Chain of CYP3A4 (P08684 whole entry, species assumed): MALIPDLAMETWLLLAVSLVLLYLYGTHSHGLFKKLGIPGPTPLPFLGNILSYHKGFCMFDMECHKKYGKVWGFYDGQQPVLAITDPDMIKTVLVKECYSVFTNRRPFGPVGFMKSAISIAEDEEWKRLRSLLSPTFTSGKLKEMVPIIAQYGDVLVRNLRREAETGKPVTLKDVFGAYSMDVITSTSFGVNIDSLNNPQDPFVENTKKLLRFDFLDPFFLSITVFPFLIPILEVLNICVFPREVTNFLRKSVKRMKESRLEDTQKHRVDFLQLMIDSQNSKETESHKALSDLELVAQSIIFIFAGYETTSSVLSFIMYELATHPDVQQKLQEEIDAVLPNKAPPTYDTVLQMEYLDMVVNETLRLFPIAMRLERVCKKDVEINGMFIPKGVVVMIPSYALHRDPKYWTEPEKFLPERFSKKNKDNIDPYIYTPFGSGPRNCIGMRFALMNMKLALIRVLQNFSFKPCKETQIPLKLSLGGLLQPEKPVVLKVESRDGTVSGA

Which “cytotoxicity on CRL-8155” value [1] does the source give for `COc1ccc(N2C(=O)CN(Cc3ccccc3)C2=S)cc1Cl` [Compound 1] here?
Its value is “no detected cytotoxicity”.

And the “cytotoxicity on Hep G2” value (Hep G2 cell line)?
The value was “no detected cytotoxicity”.

With `COc1ccc(N2C(=O)CN(Cc3ccccc3)C2=S)cc1N(C)C` [Compound 37] as the compound, how does the “drop in activity compared to 36” value ([2]; T. brucei EC50 vs compound 36) read?
Its value is 30 fold.

For `COc1ccc(N2C(=O)CN(Cc3cccc(F)c3)C2=S)cc1Cl` [Compound 40], which “decrease in potency compared to 39” value ([2]; T. brucei EC50 vs compound 39) is on record?
Its value is 18 fold.

Which results are given for `CN(C)c1ccc(N2C(=O)CN(Cc3ccc(F)cc3)C2=S)cc1Cl` [Compound 68, 1-(4-fluorobenzyl)-3-(4-dimethylamino-3-chlorophenyl)-2-thiohydantoin]?
improvement in potency compared to compound 1 [2]: > 100 fold; IC50 (CYP3A4): 12.8 µM; cures (absence of detectable parasitemia for 60 days postinfection) [3]: 5/5

For `COc1cc(N2C(=O)CN(Cc3ccc(F)cc3Cl)C2=S)ccc1N(C)C` [Compound 76, 1-(2-chloro-4-fluorobenzyl)-3-(4-dimethylamino-3-methoxyphenyl)-2-thiohydantoin], which “improvement in potency compared to compound 1” value [2] is on record?
Its value is greater than 100 fold.

What about the “cures (absence of detectable parasitemia for 60 days postinfection)” value [3] of the same compound?
The value was 5/5.

With `C[C@]12CC[C@H]3[C@@H](CCC4=CC(=O)CC[C@@]43C)[C@@H]1CC[C@@H]2O` [Testosterone] as the compound, how does the half-life at 1.5 µM [4] read?
Its half-life at 1.5 µM is 3.97 min.

With `COc1ccc2c(c1)[C@]13CCCC[C@@H]1[C@H](C2)N(C)CC3` [dextromethorphan HBr] as the compound, how does the half-life at 1.5 µM [4] read?
The half-life at 1.5 µM was 9.51 min.
